Measurements as given in ChEMBL document CHEMBL3588757, “Structure-based design, synthesis and biological testing of piperazine-linked bis-epipodophyllotoxin etoposide analogs” (Bioorg Med Chem, 2015).

Assays:
Format in all cases: functional
UACC-62 = assay: Cytotoxicity against human UACC62 cells assessed as cell growth at 50 uM by SRB assay; conditions: read-out: Activity
MCF7 [1] = assay: Cytotoxicity against human MCF7 cells assessed as cell growth at 50 uM by SRB assay; conditions: read-out: Activity
HOP-92 [2] = assay: Cytotoxicity against human HOP92 cells by SRB assay
In short: (§1)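 Measured in the NCI-60 human tumour cell line panel using five-dose testing. Growth was recorded at each dose for each cell line, and a GI50 was derived for each line.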

SNB-75 = assay: Cytotoxicity against human SNB75 cells by SRB assay
In short: (§2)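 NCI-60 panel screen; 5-dose testing giving GI50 per cell line, plus a single 10 µM one-dose test. Method details not given beyond the NCI screen.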

LOX IMVI = assay: Cytotoxicity against human LOXIMVI cells by SRB assay; in short: as §2
M14 = assay: Cytotoxicity against human M14 cells by SRB assay; in short: as §2
IGROV-1 = assay: Cytotoxicity against human IGROV1 cells by SRB assay; in short: as §2
UO-31 [3] = assay: Cytotoxicity against human UO31 cells by SRB assay; in short: as §2
DU-145 [4] = assay: Cytotoxicity against human DU145 cells by SRB assay; in short: as §1
BT-549 [5] = assay: Cytotoxicity against human BT549 cells by SRB assay
HOP-62 [6] = assay: Cytotoxicity against human HOP62 cells assessed as cell growth at 0.005 uM by SRB assay; conditions: read-out: Activity; in short: as §1
HCT-116 = assay: Cytotoxicity against human HCT116 cells assessed as cell growth at 0.005 uM by SRB assay; conditions: read-out: Activity; in short: as §1
HCT-15 = assay: Cytotoxicity against human HCT15 cells assessed as cell growth at 0.005 uM by SRB assay; conditions: read-out: Activity; in short: as §1
OVCAR-3 = assay: Cytotoxicity against human OVCAR3 cells assessed as cell growth at 0.005 uM by SRB assay; conditions: read-out: Activity
CAKI-1 = assay: Cytotoxicity against human Caki1 cells assessed as cell growth at 0.005 uM by SRB assay; conditions: read-out: Activity
UO-31 [7] = assay: Cytotoxicity against human UO31 cells assessed as cell growth at 0.005 uM by SRB assay; conditions: read-out: Activity
PC-3 = assay: Cytotoxicity against human PC3 cells assessed as cell growth at 0.005 uM by SRB assay; conditions: read-out: Activity
MCF7 [8] = assay: Cytotoxicity against human MCF7 cells assessed as cell growth at 0.005 uM by SRB assay; conditions: read-out: Activity
MDA-MB-231 [9] = assay: Cytotoxicity against human MDA-MB-231/ATCC cells assessed as cell growth at 0.005 uM by SRB assay; conditions: read-out: Activity
[10] = Cytotoxicity against human Hs578T cells assessed as cell growth at 0.005 uM by SRB assay; conditions: Hs-578T, read-out: Activity; in short: as §1
HOP-92 [11] = assay: Cytotoxicity against human HOP92 cells assessed as cell growth at 0.05 uM by SRB assay; conditions: read-out: Activity; in short: as §1
NCI-H226 = assay: Cytotoxicity against human NCI-H226 cells assessed as cell growth at 0.05 uM by SRB assay; conditions: read-out: Activity
OVCAR-4 = assay: Cytotoxicity against human OVCAR4 cells assessed as cell growth at 0.05 uM by SRB assay; conditions: read-out: Activity
A498 = assay: Cytotoxicity against human A498 cells assessed as cell growth at 0.05 uM by SRB assay; conditions: read-out: Activity
DU-145 [12] = assay: Cytotoxicity against human DU145 cells assessed as cell growth at 0.05 uM by SRB assay; conditions: read-out: Activity; in short: as §1
BT-549 [13] = assay: Cytotoxicity against human BT549 cells assessed as cell growth at 0.05 uM by SRB assay; conditions: read-out: Activity
HL-60(TB) [14] = assay: Cytotoxicity against human HL-60(TB) cells assessed as cell growth at 0.5 uM by SRB assay; conditions: read-out: Activity; in short: as §1
HOP-62 [15] = assay: Cytotoxicity against human HOP62 cells assessed as cell growth at 0.5 uM by SRB assay; conditions: read-out: Activity; in short: as §1
SF-539 = assay: Cytotoxicity against human SF539 cells assessed as cell growth at 0.5 uM by SRB assay; conditions: read-out: Activity
SK-MEL-2 = assay: Cytotoxicity against human SK-MEL-2 cells assessed as cell growth at 0.5 uM by SRB assay; conditions: read-out: Activity
SK-MEL-28 = assay: Cytotoxicity against human SK-MEL-28 cells assessed as cell growth at 0.5 uM by SRB assay; conditions: read-out: Activity
[16] = Cytotoxicity against human NCI-ADR-RES cells assessed as cell growth at 0.5 uM by SRB assay; conditions: read-out: Activity
SN12C = assay: Cytotoxicity against human SN12C cells assessed as cell growth at 0.5 uM by SRB assay; conditions: read-out: Activity
HL-60(TB) [17] = assay: Cytotoxicity against human HL-60(TB) cells assessed as cell growth at 5 uM by SRB assay; conditions: read-out: Activity; in short: as §1
786-0 = assay: Cytotoxicity against human 786-0 cells assessed as cell growth at 5 uM by SRB assay; conditions: read-out: Activity
DU-145 [18] = assay: Cytotoxicity against human DU145 cells assessed as cell growth at 5 uM by SRB assay; conditions: read-out: Activity; in short: as §1
MDA-MB-231 [19] = assay: Cytotoxicity against human MDA-MB-231/ATCC cells assessed as cell growth at 5 uM by SRB assay; conditions: read-out: Activity
RPMI-8226 = assay: Cytotoxicity against human RPMI8226 cells assessed as cell growth at 50 uM by SRB assay; conditions: read-out: Activity
HOP-62 [20] = assay: Cytotoxicity against human HOP62 cells assessed as cell growth at 50 uM by SRB assay; conditions: read-out: Activity; in short: as §1
NCI-H460 = assay: Cytotoxicity against human NCI-H460 cells assessed as cell growth at 50 uM by SRB assay; conditions: read-out: Activity
NCI-H522 = assay: Cytotoxicity against human NCI-H522 cells assessed as cell growth at 50 uM by SRB assay; conditions: read-out: Activity
COLO 205 = assay: Cytotoxicity against human COLO205 cells assessed as cell growth at 50 uM by SRB assay; conditions: read-out: Activity
[21] = read-out: LC50 (the source's name)
[22] = read-out: pLC50 (the source's name) (converted)

SMILES: COc1cc([C@@H]2c3cc4c(cc3[C@@H](NC(=O)CN3CCN(CCCCCCCCCCN5CCN(CC(=O)N[C@@H]6c7cc8c(cc7[C@@H](c7cc(OC)c(O)c(OC)c7)[C@H]7C(=O)OC[C@@H]76)OCO8)CC5)CC3)[C@H]3COC(=O)[C@H]23)OCO4)cc(OC)c1O
- growth at 50 µM (UACC-62): -30%
- growth at 50 µM (MCF7 [1]): -60%
- GI50 (HOP-92 [2]; read-out: GI50): 140 nM
- CC50 (HOP-92 [2]; [21]): > 50000 nM
- TGI (HOP-92 [2]; read-out: TGI): 2580 nM
- GI50 (HOP-92 [2]; read-out: pGI50 (converted)): 141 nM
- CC50 (HOP-92 [2]; [22]): > 50100 nM
- TGI (HOP-92 [2]; read-out: pTGI (converted)): 2570 nM
- GI50 (SNB-75; read-out: GI50): 228 nM
- CC50 (SNB-75; [21]): > 50000 nM
- TGI (SNB-75; read-out: TGI): 2750 nM
- GI50 (SNB-75; read-out: pGI50 (converted)): 229 nM
- CC50 (SNB-75; [22]): > 50100 nM
- TGI (SNB-75; read-out: pTGI (converted)): 2750 nM
- GI50 (LOX IMVI; read-out: GI50): 73.1 nM
- GI50 (LOX IMVI; read-out: pGI50 (converted)): 72.4 nM
- GI50 (M14; read-out: GI50): 703 nM
- CC50 (M14; [21]): > 50000 nM
- TGI (M14; read-out: TGI): 2200 nM
- GI50 (M14; read-out: pGI50 (converted)): 708 nM
- CC50 (M14; [22]): > 50100 nM
- TGI (M14; read-out: pTGI (converted)): 2190 nM
- GI50 (IGROV-1; read-out: GI50): 360 nM
- CC50 (IGROV-1; [21]): > 50000 nM
- TGI (IGROV-1; read-out: TGI): 7590 nM
- GI50 (IGROV-1; read-out: pGI50 (converted)): 363 nM
- CC50 (IGROV-1; [22]): > 50100 nM
- TGI (IGROV-1; read-out: pTGI (converted)): 7590 nM
- GI50 (UO-31 [3]; read-out: GI50): 986 nM
- CC50 (UO-31 [3]; [21]): 13500 nM
- TGI (UO-31 [3]; read-out: TGI): 3610 nM
- GI50 (UO-31 [3]; read-out: pGI50 (converted)): 977 nM
- CC50 (UO-31 [3]; [22]): 13500 nM
- TGI (UO-31 [3]; read-out: pTGI (converted)): 3630 nM
- GI50 (DU-145 [4]; read-out: GI50): 153 nM
- CC50 (DU-145 [4]; [21]): 14600 nM
- TGI (DU-145 [4]; read-out: TGI): 2890 nM
- GI50 (DU-145 [4]; read-out: pGI50 (converted)): 151 nM
- CC50 (DU-145 [4]; [22]): 14500 nM
- TGI (DU-145 [4]; read-out: pTGI (converted)): 2880 nM
- GI50 (BT-549 [5]; read-out: GI50): 576 nM
- TGI (BT-549 [5]; read-out: TGI): 1460 nM
- GI50 (BT-549 [5]; read-out: pGI50 (converted)): 575 nM
- TGI (BT-549 [5]; read-out: pTGI (converted)): 1480 nM
- growth at 0.005 µM (HOP-62 [6]): 88%
- growth at 0.005 µM (HCT-116): 99%
- growth at 0.005 µM (HCT-15): 99%
- growth at 0.005 µM (OVCAR-3): 100%
- growth at 0.005 µM (CAKI-1): 93%
- growth at 0.005 µM (UO-31 [7]): 86%
- growth at 0.005 µM (PC-3): 99%
- growth at 0.005 µM (MCF7 [8]): 90%
- growth at 0.005 µM (MDA-MB-231 [9]): 98%
- growth at 0.005 µM [10]: 94%
- growth at 0.05 µM (HOP-92 [11]): 73%
- growth at 0.05 µM (NCI-H226): 83%
- growth at 0.05 µM (OVCAR-4): 94%
- growth at 0.05 µM (A498): 72%
- growth at 0.05 µM (DU-145 [12]): 77%
- growth at 0.05 µM (BT-549 [13]): 87%
- growth at 0.5 µM (HL-60(TB) [14]): 15%
- growth at 0.5 µM (HOP-62 [15]): 23%
- growth at 0.5 µM (SF-539): 13%
- growth at 0.5 µM (SK-MEL-2): 74%
- growth at 0.5 µM (SK-MEL-28): 138%
- growth at 0.5 µM [16]: 101%
- growth at 0.5 µM (SN12C): 27%
- growth at 5 µM (HL-60(TB) [17]): -44%
- growth at 5 µM (786-0): -13%
- growth at 5 µM (DU-145 [18]): -7%
- growth at 5 µM (MDA-MB-231 [19]): -45%
- growth at 50 µM (RPMI-8226): -13%
- growth at 50 µM (HOP-62 [20]): -20%
- growth at 50 µM (NCI-H460): -81%
- growth at 50 µM (NCI-H522): -55%
- growth at 50 µM (COLO 205): -35%
